This assay concerns UO-31. Nature of the assay: Antitumor activity against human UO31 cells at 10^-5 M after 48 hrs by SRB assay. As to conditions: UO-31, 48 h, read-out: GI. In kind it is functional. In a few lines:
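Single-dose screen following the National Cancer Institute Drug Evaluation Branch protocol, run on the NCI panel of 60 human tumour cell lines covering nine cancer types. Percent growth of treated cells was recorded and reported as percentage growth inhibition (GI%). Compounds meeting preset inhibition thresholds advanced to a five-dose, 10-fold dilution series.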

With `Cc1cc2nc(-c3c(N)ncc(C#N)c3-c3ccc(O)cc3)[nH]c2cc1C`, the inhibition of growth at 10 µM stood at 33.4%.

Source of the values: ChEMBL document CHEMBL1821649, “Synthesis, characterization of some benzazoles bearing pyridine moiety: search for novel anticancer agents” (2011).
